Measured values published in ChEMBL document CHEMBL4229344 (Eur J Med Chem, 2018).

Legend:
[1] = molecular target: Megakaryocyte-associated tyrosine-protein kinase (Homo sapiens) (UniProt P42679); test: Binding affinity to wild-type human full length CTK (M43 to P508 residues) expressed in mammalian expression system assessed as residual binding level at 1 uM by Kinomescan method relative to control
Method in brief: (§1)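 Single-concentration (1 μM) competition-binding screen run by KINOMEscan against a panel of 468 purified kinases and mutants. The read-out is the relative binding activity of the test compound to each kinase.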

[2] = molecular target: Death-associated protein kinase 3 (Homo sapiens) (UniProt O43293); test: Binding affinity to wild-type human partial length DAPK3 (M1 to A277 residues) expressed in bacterial expression system assessed as residual binding level at 1 uM by Kinomescan method relative to control
[3] = molecular target: MAP kinase-interacting serine/threonine-protein kinase 1 (Homo sapiens) (UniProt Q9BUB5); test: Binding affinity to wild-type human full length MKNK1 (M1 to L424 residues) expressed in mammalian expression system assessed as residual binding level at 1 uM by Kinomescan method relative to control
Sequence of MAP kinase-interacting serine/threonine-protein kinase 1 (Homo sapiens) (Q9BUB5 whole entry, looked up, the tested form may be a part): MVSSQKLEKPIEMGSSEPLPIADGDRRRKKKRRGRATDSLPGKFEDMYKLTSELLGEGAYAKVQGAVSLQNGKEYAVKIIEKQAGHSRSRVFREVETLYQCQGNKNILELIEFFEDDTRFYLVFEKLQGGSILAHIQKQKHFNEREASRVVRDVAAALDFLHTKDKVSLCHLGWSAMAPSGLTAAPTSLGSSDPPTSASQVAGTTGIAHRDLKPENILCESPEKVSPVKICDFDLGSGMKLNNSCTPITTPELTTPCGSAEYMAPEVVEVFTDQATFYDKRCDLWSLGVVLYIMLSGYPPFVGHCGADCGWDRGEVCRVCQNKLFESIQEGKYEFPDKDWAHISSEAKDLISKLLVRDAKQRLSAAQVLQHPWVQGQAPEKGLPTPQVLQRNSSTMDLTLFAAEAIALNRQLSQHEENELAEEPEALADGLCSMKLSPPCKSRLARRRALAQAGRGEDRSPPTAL
Method in brief: (§2)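 Single-concentration KINOMEscan (DiscoverX) binding screen at 1 μM against a panel of 468 purified kinases and mutants. The read-out is binding relative to control.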

[4] = molecular target: Phosphatidylinositol 4,5-bisphosphate 3-kinase catalytic subunit alpha isoform (Homo sapiens) (UniProt P42336); test: Binding affinity to wild-type human partial length PIK3CA (R108 to N1068 residues) expressed in mammalian expression system assessed as residual binding level at 1 uM by Kinomescan method relative to control
Sequence of Phosphatidylinositol 4,5-bisphosphate 3-kinase catalytic subunit alpha isoform (Homo sapiens) (P42336 whole entry, the tested form may be a part, canonical isoform): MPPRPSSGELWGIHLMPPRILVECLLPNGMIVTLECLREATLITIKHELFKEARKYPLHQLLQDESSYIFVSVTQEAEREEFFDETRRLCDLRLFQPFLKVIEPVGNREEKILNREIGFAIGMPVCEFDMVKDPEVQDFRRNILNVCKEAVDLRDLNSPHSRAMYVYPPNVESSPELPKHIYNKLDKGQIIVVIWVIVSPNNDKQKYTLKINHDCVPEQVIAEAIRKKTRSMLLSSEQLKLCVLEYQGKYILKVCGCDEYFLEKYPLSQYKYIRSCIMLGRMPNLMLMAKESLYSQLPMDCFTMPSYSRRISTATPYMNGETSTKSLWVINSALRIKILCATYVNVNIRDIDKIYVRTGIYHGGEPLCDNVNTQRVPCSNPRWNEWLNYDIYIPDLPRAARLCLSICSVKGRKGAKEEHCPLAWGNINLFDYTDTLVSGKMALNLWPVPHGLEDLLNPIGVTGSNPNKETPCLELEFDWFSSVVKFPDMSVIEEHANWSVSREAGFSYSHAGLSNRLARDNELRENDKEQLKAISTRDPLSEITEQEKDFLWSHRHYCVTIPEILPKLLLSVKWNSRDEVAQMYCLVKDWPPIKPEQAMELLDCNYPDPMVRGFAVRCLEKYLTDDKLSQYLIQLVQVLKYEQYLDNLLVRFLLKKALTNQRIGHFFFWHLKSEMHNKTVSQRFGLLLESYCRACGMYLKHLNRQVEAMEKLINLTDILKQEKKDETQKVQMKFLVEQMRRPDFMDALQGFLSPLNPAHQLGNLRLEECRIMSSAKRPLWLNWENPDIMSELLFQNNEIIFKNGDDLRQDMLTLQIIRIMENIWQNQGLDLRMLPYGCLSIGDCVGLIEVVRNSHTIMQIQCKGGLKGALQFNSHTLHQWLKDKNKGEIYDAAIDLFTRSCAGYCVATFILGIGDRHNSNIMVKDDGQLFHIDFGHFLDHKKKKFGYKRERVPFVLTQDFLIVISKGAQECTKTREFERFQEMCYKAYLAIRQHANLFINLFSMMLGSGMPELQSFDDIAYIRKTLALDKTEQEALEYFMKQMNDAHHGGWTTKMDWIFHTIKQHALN

[5] = molecular target: Serine/threonine-protein kinase 3 (Homo sapiens) (UniProt Q13188); test: Binding affinity to wild-type human partial length MST2 (D17 to E318 residues) expressed in bacterial expression system assessed as residual binding level at 1 uM by Kinomescan method relative to control
[6] = molecular target: Cyclin-dependent kinase 11B (Homo sapiens) (UniProt P21127); test: Binding affinity to wild-type human partial length CDC2L1 (P353 to G692 residues) expressed in bacterial expression system assessed as residual binding level at 1 uM by Kinomescan method relative to control
Method in brief: (§3)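 Kinome-wide competition binding screen against a panel of 468 purified kinases/mutants, with the test compound at a single concentration of 1 μM. Read-out is the relative binding activity of each kinase in the presence of compound.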

[7] = molecular target: Calcium/calmodulin-dependent protein kinase type 1 (Homo sapiens) (UniProt Q14012); test: Binding affinity to wild-type human full length CAMK1 (M1 to L370 residues) expressed in bacterial expression system assessed as residual binding level at 1 uM by Kinomescan method relative to control; method in brief: as §1
[8] = molecular target: Mitogen-activated protein kinase kinase kinase kinase 1 (Homo sapiens) (UniProt Q92918); test: Binding affinity to wild-type human full length HPK1 (M1 to R799 residues) expressed in bacterial expression system assessed as residual binding level at 1 uM by Kinomescan method relative to control
Method in brief: (§4)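 KINOMEscan competition binding against 468 purified kinases/mutants, test compound at 1 µM; residual binding relative to control.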

[9] = molecular target: Tyrosine-protein kinase HCK (Homo sapiens) (UniProt P08631); test: Binding affinity to wild-type human full length HCK (M22 to P526 residues) expressed in bacterial expression system assessed as residual binding level at 1 uM by Kinomescan method relative to control; method in brief: as §4
Sequence of Tyrosine-protein kinase HCK (Homo sapiens) (P08631 2-526 limits assumed): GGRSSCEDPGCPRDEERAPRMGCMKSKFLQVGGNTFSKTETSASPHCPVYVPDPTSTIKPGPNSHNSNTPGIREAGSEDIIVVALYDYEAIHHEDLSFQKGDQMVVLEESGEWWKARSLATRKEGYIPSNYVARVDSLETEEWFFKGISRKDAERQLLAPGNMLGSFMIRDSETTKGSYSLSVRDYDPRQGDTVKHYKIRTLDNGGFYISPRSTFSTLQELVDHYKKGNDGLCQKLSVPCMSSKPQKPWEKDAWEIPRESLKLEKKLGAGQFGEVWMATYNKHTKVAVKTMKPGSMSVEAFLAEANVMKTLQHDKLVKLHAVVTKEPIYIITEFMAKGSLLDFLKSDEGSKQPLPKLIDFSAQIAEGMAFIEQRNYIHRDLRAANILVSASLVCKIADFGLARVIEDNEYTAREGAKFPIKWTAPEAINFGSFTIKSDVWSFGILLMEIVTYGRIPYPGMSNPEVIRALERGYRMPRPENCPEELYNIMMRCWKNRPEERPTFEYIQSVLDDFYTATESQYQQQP

[10] = molecular target: Eukaryotic translation initiation factor 2-alpha kinase 1 (Homo sapiens) (UniProt Q9BQI3); test: Binding affinity to wild-type human partial length EIF2AK1 (Q147 to E603 residues) expressed in mammalian expression system assessed as residual binding level at 1 uM by Kinomescan method relative to control
[11] = molecular target: Mitogen-activated protein kinase 12 (Homo sapiens) (UniProt P53778); test: Binding affinity to wild-type human full length p38-gamma (M1 to L367 residues) expressed in mammalian expression system assessed as residual binding level at 1 uM by Kinomescan method relative to control; method in brief: as §4
Sequence of Mitogen-activated protein kinase 12 (Homo sapiens) (P53778 whole entry, the tested form may be a part): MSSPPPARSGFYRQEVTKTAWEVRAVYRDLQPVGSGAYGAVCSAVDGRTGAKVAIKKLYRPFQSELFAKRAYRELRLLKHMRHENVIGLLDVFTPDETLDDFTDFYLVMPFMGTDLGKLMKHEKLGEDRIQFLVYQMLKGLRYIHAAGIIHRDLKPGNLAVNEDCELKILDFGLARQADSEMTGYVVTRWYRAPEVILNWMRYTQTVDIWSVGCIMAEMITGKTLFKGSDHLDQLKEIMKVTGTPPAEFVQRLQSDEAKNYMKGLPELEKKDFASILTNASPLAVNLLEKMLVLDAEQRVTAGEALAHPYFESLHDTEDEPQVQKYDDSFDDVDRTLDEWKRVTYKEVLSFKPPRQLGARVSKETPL

[12] = molecular target: RAC-alpha serine/threonine-protein kinase (Homo sapiens) (UniProt P31749); test: Binding affinity to wild-type human partial length AKT1 expressed in bacterial expression system assessed as residual binding level at 1 uM by Kinomescan method relative to control; method in brief: as §2
Sequence of RAC-alpha serine/threonine-protein kinase (Homo sapiens) (P31749 whole entry, the tested form may be a part): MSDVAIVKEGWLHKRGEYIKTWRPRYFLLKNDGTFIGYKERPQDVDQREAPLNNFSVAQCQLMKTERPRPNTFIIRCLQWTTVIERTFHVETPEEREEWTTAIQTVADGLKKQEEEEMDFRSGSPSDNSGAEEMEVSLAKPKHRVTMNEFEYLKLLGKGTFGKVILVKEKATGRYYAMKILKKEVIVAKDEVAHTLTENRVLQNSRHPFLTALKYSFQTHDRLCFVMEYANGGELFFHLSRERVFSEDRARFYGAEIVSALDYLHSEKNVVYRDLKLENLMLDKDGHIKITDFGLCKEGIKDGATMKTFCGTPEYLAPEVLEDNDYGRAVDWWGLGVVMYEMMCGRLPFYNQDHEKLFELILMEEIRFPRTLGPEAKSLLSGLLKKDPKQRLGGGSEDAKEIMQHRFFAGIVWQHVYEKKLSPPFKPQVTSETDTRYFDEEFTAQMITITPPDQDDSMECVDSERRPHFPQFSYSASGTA

[13] = molecular target: Serine/threonine-protein kinase MARK2 (Homo sapiens) (UniProt Q7KZI7); test: Binding affinity to wild-type human partial length MARK2 (M1 to R450 residues) expressed in bacterial expression system assessed as residual binding level at 1 uM by Kinomescan method relative to control; method in brief: as §3
Sequence of Serine/threonine-protein kinase MARK2 (Homo sapiens) (Q7KZI7 whole entry, the tested form may be a part): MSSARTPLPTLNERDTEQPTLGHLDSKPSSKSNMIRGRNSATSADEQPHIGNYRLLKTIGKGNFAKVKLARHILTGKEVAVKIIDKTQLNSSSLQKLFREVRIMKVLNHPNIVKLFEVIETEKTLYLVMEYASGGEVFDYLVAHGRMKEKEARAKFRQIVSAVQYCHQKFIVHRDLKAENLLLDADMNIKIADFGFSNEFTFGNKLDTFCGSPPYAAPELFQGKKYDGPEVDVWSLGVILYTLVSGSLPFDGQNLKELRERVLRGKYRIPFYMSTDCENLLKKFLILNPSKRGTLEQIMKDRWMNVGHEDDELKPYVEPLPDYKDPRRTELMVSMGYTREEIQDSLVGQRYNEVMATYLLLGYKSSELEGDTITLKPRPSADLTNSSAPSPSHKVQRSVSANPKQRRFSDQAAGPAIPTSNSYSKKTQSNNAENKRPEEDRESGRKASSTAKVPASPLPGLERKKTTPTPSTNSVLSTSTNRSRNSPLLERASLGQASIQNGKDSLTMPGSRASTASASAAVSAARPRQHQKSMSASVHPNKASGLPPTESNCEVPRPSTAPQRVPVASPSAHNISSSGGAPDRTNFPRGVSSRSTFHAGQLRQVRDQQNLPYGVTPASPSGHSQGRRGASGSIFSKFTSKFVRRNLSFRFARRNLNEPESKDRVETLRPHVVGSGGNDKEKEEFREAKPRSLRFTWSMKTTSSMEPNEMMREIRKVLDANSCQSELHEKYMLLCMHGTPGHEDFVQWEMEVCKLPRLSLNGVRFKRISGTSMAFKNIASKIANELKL

[14] = molecular target: Serine/threonine-protein kinase DCLK2 (Homo sapiens) (UniProt Q8N568); test: Binding affinity to wild-type human partial length DCAMKL2 (K273 to V664 residues) expressed in bacterial expression system assessed as residual binding level at 1 uM by Kinomescan method relative to control
[15] = molecular target: Cyclin-dependent kinase 5 (Homo sapiens) (UniProt Q00535); test: Binding affinity to wild-type human full length CDK5 (M1 to P292 residues) expressed in bacterial expression system assessed as residual binding level at 1 uM by Kinomescan method relative to control; method in brief: as §4
Sequence of Cyclin-dependent kinase 5 (Homo sapiens) (Q00535 whole entry, looked up, the tested form may be a part): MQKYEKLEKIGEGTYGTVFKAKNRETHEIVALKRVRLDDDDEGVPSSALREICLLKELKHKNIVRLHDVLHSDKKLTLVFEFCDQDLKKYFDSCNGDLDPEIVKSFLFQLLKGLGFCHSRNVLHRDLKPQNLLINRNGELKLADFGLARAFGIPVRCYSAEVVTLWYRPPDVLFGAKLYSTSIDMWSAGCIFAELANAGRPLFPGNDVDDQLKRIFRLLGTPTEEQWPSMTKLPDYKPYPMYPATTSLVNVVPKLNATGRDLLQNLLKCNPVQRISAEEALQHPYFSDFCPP

[16] = molecular target: Mitogen-activated protein kinase kinase kinase 12 (DLK/MAP3K12) (Homo sapiens) (UniProt Q12852); test: Binding affinity to wild-type human full length DLK (M1 to P859 residues) expressed in mammalian expression system assessed as residual binding level at 1 uM by Kinomescan method relative to control
[17] = molecular target: Platelet-derived growth factor receptor alpha (Homo sapiens, UniProt P16234); test: Inhibition of PDGFRalpha in human EOL-1 cells assessed as decrease in ERK phosphorylation at T202/Y204 residues after 2 hrs in presence of PDGF-AA by Western blot analysis; type: cell-based
[18] = molecular target: Serine/threonine-protein kinase/endoribonuclease IRE1 (Homo sapiens) (UniProt O75460); test: Binding affinity to wild-type human partial length ERN1 (S551 to E852 residues) expressed in mammalian expression system assessed as residual binding level at 1 uM by Kinomescan method relative to control
[19] = test system: Receptor-type tyrosine-protein kinase FLT3 (Homo sapiens), P36888 [UNDEFINED MUTATION]; test: Binding affinity to human partial length FLT3 ITD/D835V double mutant expressed in bacterial expression system assessed as residual binding level at 1 uM by Kinomescan method relative to control
Sequence of Receptor-type tyrosine-protein kinase FLT3 (Homo sapiens), P36888 [UNDEFINED MUTATION] (P36888 whole entry, looked up, stated change not applied): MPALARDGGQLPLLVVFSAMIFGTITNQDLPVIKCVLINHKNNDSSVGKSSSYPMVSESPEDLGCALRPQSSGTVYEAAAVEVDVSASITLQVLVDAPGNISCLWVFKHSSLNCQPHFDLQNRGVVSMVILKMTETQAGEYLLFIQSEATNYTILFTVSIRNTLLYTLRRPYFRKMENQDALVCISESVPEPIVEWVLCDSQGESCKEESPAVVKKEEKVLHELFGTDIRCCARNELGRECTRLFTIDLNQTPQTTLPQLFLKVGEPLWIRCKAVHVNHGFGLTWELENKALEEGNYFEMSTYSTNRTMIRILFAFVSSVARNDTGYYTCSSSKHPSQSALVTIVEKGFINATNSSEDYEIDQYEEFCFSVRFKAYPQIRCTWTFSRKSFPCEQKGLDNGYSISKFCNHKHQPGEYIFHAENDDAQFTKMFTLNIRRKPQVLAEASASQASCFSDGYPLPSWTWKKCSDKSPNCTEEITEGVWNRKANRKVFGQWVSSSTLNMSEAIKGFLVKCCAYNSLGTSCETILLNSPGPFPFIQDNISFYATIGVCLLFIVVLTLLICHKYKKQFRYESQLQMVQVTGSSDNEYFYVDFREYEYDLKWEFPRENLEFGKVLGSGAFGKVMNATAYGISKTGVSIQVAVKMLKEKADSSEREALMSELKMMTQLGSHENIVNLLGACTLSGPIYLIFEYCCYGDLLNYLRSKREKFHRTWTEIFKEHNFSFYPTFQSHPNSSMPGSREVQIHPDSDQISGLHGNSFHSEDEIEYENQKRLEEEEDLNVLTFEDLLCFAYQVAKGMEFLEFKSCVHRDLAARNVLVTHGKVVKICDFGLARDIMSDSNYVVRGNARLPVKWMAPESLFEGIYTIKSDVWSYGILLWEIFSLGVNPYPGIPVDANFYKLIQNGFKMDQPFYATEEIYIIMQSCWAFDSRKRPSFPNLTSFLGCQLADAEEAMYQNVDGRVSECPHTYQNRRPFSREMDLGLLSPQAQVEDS
Method in brief: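 Kinome-wide single-concentration binding screen (KINOMEscan) at 1 μM against a panel of 468 purified kinases and mutants. Read-out is relative binding of each kinase compared with control. Selectivity across the panel was summarised as an S(10) score.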

[20] = molecular target: Serine/threonine-protein kinase PLK3 (Homo sapiens) (UniProt Q9H4B4); test: Binding affinity to wild-type human partial length PLK3 (A42 to L334 residues) expressed in mammalian expression system assessed as residual binding level at 1 uM by Kinomescan method relative to control
Method in brief: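 KINOMEscan competition binding against a panel of 468 purified kinases/mutants, compound tested at 1 μM; readout is relative binding activity versus control.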

[21] = molecular target: Serine/threonine-protein kinase 32A (Homo sapiens) (UniProt Q8WU08); test: Binding affinity to wild-type human full length YANK1 (M1 to L396 residues) expressed in mammalian expression system assessed as residual binding level at 1 uM by Kinomescan method relative to control; method in brief: as §2

Compound: Cc1ccc(NC(=O)c2ccc(CN(CCN(C)C)C(=O)c3cccnc3)cc2)cc1Nc1nccc(-c2cccnc2)n1
- Activity [1]: 90%
- Activity [2]: 93%
- Activity [3]: 100%
- Activity [4]: 100%
- Activity [5]: 100%
- Activity [6]: 91%
- Activity [7]: 81%
- Activity [8]: 94%
- Activity [9]: 83%
- Activity [10]: 100%
- Activity [11]: 69%
- Activity [12]: 95%
- Activity [13]: 91%
- Activity [14]: 96%
- Activity [15]: 94%
- Activity [16]: 93%
- inhibition [17]: Dose-dependent effect
- Activity [18]: 96%
- Activity [19]: 98%
- Activity [20]: 79%
- Activity [21]: 100%
